Article PMC6750927 (Science Advances, 2019)
Blank lines part the entries; values can stand above or below the compound they belong to.

How the values were obtained:
Cdc37, wild type = Cdc37, wild type (UniProt Q16543); experiment: ITC
Cdc37 Q208A mutant = Cdc37 Q208A mutant (UniProt Q16543); experiment: ITC
Cdc37 R246A mutant = Cdc37 R246A mutant (UniProt Q16543); experiment: ITC
Hsp90 ATPase activity = Hsp90 ATPase activity (Homo sapiens, UniProt P07900); experiment: Hsp90 ATPase assay; type: biochemical
Outline: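 Hsp90 ATPase measured with an ADP Hunter Plus kit at 37°C. Compound, Hsp90 (5 μM as added) and ATP (100 μM as added) combined in equal parts for 1 h. Background taken without protein or compound; protein alone set as 100% activity. n = 3 wells, from three independent experiments.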

Hsp90 ATP binding site = Hsp90 ATP binding site (Homo sapiens, UniProt P07900); experiment: ATP binding site competitive FP assay
Outline: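 Competition for the Hsp90 ATP site by fluorescence polarization with a fluorescein isothiocyanate–geldanamycin probe. Read at excitation 485 nm and emission 535 nm. Inhibition rate derived by a previously reported method. n = 3 wells, from three independent experiments.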

Hsp90-Cdc37 PPI = Hsp90-Cdc37 PPI (Homo sapiens, UniProt P07900); experiment: Hsp90-Cdc37 HTRF assay; type: binding; conditions: dose-dependent
Outline: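 His-tagged Hsp90 and GST-tagged Cdc37 premixed at 80 nM final in PBS with 200 mM KF, pH 7.4. Twofold dilutions of test compound (seven concentrations) added for 1 h at 37°C. HTRF read at excitation 320 nm, emission 665 and 620 nm; ratio = (665/620) × 10,000. n = 3 wells, from three independent experiments.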

Chain of Cdc37, wild type (Q16543 whole entry): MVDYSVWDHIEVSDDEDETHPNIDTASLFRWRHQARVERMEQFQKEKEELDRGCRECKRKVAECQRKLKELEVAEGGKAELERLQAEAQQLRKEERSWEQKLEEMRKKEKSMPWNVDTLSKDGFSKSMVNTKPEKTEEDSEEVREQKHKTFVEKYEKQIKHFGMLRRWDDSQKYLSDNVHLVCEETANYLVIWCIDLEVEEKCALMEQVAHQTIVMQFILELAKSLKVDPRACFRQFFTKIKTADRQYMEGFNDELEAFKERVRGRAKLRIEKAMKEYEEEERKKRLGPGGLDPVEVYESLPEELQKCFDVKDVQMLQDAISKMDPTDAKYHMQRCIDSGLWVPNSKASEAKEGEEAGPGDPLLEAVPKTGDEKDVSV
Chain of Cdc37 Q208A mutant (Q16543 whole entry Q208A): as the sequence (Q16543 whole entry) above, with Q208A counted along it
Chain of Cdc37 R246A mutant (Q16543 whole entry R246A): as the sequence (Q16543 whole entry) above, with R246A counted along it

Kd (Cdc37, wild type): 2.17 µM | Kd (Cdc37 Q208A mutant): 3.51 µM | Kd (Cdc37 R246A mutant): 6.02 µM
Compound: Heat shock protein 90 (Hsp90), wild type, His-tagged (from UniProt P07900 1-732) (natural protein)

Kd (Cdc37, wild type): 6.85 µM
Compound: Hsp90 Y61A mutant (from UniProt P07900 1-732) (natural protein)

IC50 (Hsp90 ATPase activity): 0.16 µM | IC50 (Hsp90 ATP binding site): 0.012 µM | inhibition of Hsp90-Cdc37 binding (IC50) (Hsp90-Cdc37 PPI): no activity
Compound: CC(C)c1cc(C(=O)N2Cc3ccc(CN4CCN(C)CC4)cc3C2)c(O)cc1O [AT13387]

Kd (Cdc37, wild type): 8.85 µM
Compound: Hsp90 R46A mutant (from UniProt P07900 1-732) (natural protein)
